pIC50: −log10 of the molar value.
Target: D(2) dopamine receptor (Rattus norvegicus, UniProt P61169)
Test: In vitro for the binding affinity against dopamine receptor D2 by using [3H](-)-sulpiride as radioligand in rat striatum.
Type: tissue-based
Procedure, shortened: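 Displacement of [³H]-(-)-sulpiride from rat striatal homogenates. Values are reported as -log₁₀(IC₅₀), the mean of two to three independent determinations. Values without error limits are the mean of two independent experiments.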

Chain of D(2) dopamine receptor (P61169 whole entry): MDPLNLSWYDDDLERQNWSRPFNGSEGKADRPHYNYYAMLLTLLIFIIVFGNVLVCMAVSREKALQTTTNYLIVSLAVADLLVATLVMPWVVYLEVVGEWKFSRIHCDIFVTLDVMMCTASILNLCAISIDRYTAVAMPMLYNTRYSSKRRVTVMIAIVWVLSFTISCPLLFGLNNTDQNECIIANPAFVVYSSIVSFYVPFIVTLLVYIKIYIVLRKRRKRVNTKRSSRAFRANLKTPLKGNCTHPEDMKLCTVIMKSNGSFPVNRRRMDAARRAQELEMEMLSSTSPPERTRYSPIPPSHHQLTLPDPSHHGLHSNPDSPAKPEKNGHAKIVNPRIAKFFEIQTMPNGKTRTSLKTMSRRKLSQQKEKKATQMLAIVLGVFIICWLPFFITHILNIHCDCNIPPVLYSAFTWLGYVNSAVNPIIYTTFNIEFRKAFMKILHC

Row | SMILES | pIC50
1 | c1ccc2c(c1)CCC21CCN(CC2CCCCC2)CC1 | 5.18
2 | CCCCCCN1CCC2(CCc3ccccc32)CC1 | 5.26
3 | CC(C)=CCN1CCC2(CCCc3ccccc32)CC1 | 5.26
4 | CC(C)=CCN1CCC2(CCc3ccccc32)CC1 | 4.77
5 | c1ccc(CN2CCC3(CCc4ccccc43)CC2)cc1 | 6.05
6 | Cc1ccc(CN2CCC3(CCCc4ccccc43)CC2)cc1 | 6.76
7 | CCCCN1CCC2(CCCc3ccccc32)CC1 | 4.96
8 | CCCCN1CCC2(CCCCc3ccccc32)CC1 | 5.60
9 | COc1ccc(CN2CCC3(CCCc4ccccc43)CC2)cc1 | 6.92
10 | COc1ccc(CN2CCC3(CCc4ccccc43)CC2)cc1 | 6.21
11 | c1ccc2c(c1)CCCC21CCN(CC2CCCCC2)CC1 | 5.71
12 | c1ccc(CN2CCC3(CCCCc4ccccc43)CC2)cc1 | 5.43
13 | CCCCN1CCC2(CCc3ccccc32)CC1 | 5.40
14 | CCCCCCN1CCC2(CCCc3ccccc32)CC1 | 5.69
